ChEMBL document CHEMBL4152233, “Design, synthesis and anthelmintic activity of 7-keto-sempervirol analogues” (Eur J Med Chem, 2018)
Calls of active or inactive are those of the source.

What was measured:
Fasciola hepatica [1] = assay: Antifasciola activity against immature stage of Fasciola hepatica Italian assessed as effect on parasite motility after 72 hrs; type: functional, organism-based
[2] = Selectivity index, ratio of IC50 for human HepG2 cells to IC50 for antischistosomal activity against schistosomula of Schistosoma mansoni assessed as effect on parasite motility; type: toxicity; conditions: read-out: Ratio IC50
Outline: (§1)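 Selectivity index was calculated as the CC50 from the HepG2 or MDBK MTT assay divided by the schistosomula phenotype or motility IC50 from the 72 hr image-based screen.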

[3] = Selectivity index, ratio of IC50 for human HepG2 cells to IC50 for newly excysted juveline stage of Fasciola hepatica Italian assessed as effect on parasite phenotype; type: toxicity; conditions: read-out: Ratio IC50
Outline: (§2)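 Selectivity index was calculated as the CC50 from the HepG2 or MDBK MTT assay divided by the F. hepatica NEJ phenotype or motility IC50 from the 72 hr manual scoring assay.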

Schistosoma mansoni [4] = assay: Antischistosomal activity against schistosomula of Schistosoma mansoni at 25 uM by throughput high content image analysis; type: functional, organism-based
Outline: (§3)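 Puerto Rican (NMRI) strain cercariae were mechanically transformed to schistosomula. About 120 larvae were co-cultured with compound for 72 hr at 37 °C, 5% CO2, at 0.625% DMSO final. Controls were DMSO and auranofin. Motility and phenotype were scored by automated image analysis, with a hit threshold of ≤-0.15 (phenotype) and ≤-0.35 (motility) in ≥70% of larvae. Runs were in duplicate, and IC50 was estimated from dose-response curves.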

[5] = Selectivity index, ratio of IC50 for MDBK cells to IC50 for newly excysted juveline stage of Fasciola hepatica Italian assessed as effect on parasite motility; type: toxicity; conditions: cattle, read-out: Ratio IC50; outline: as §2
Fasciola hepatica [6] = assay: Antifasciola activity against newly excysted juveline stage of Fasciola hepatica Italian assessed as effect on parasite phenotype after 72 hrs; type: functional, organism-based
Outline: (§4)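 NEJs came from Italian-strain metacercariae, excysted either by pepsin/HCl or by needle rupture, then 1 hr in sodium tauroglycocholate. They were plated at 25 per well in RPMI-1640 with 1% FCS. Screening was at 25 and 12.5 µM, then titration from 10 to 0.625 µM (0.16% DMSO). Controls were DMSO and 10 µM triclabendazole. Motility and phenotype were scored at 72 hr, with IC50 from dose-response curves.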

Fasciola hepatica [7] = assay: Antifasciola activity against adult stage of Fasciola hepatica Italian assessed as effect on parasite motility after 72 hrs; type: functional, organism-based
[8] = Cytotoxicity against human HepG2 cells after 24 hrs by MTT assay; type: cell-based
Outline: (§5)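 Cells were grown to about 80% confluence (HepG2 in BME, MDBK in EMEM, each with 10% FBS). They were seeded at 2.5 x10^4 per well and rested 24 hr, then exposed 24 hr to compound at 100–0.01 µM (1.25% DMSO). Controls were DMSO and 1% Triton X-100. Viability was read by MTT, and CC50 came from dose-response curves run in triplicate.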

Schistosoma mansoni [9] = assay: Antischistosomal activity against schistosomula of Schistosoma mansoni assessed as effect on parasite phenotype by throughput high content image analysis; type: functional, organism-based; outline: as §3
[10] = Selectivity index, ratio of IC50 for human HepG2 cells to IC50 for newly excysted juveline stage of Fasciola hepatica Italian assessed as effect on parasite motility; type: toxicity; conditions: read-out: Ratio IC50; outline: as §2
[11] = Selectivity index, ratio of IC50 for MDBK cells to IC50 for antischistosomal activity against schistosomula of Schistosoma mansoni assessed as effect on parasite motility; type: toxicity; conditions: cattle, read-out: Ratio IC50; outline: as §1
[12] = Selectivity index, ratio of IC50 for MDBK cells to IC50 for newly excysted juveline stage of Fasciola hepatica Italian assessed as effect on parasite phenotype; type: toxicity; conditions: cattle, read-out: Ratio IC50; outline: as §2
Schistosoma mansoni [13] = assay: Antischistosomal activity against adult stage of Schistosoma mansoni assessed as effect on parasite motility after 72 hrs by microscopic method; type: functional, organism-based
Outline: (§6)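 Mice were infected percutaneously with 200 cercariae, and adults were recovered by portal perfusion at seven weeks. Three worm pairs per well in modified DMEM with 10% FCS were given compound at 50, 25, 12.5 and 6.25 µM final (0.3% DMSO) for 72 hr at 37 °C, 5% CO2. Controls were DMSO and auranofin. Worms were scored manually by microscopy at 24, 48 and 72 hr. Experiments were run in duplicate.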

[14] = Selectivity index, ratio of IC50 for human HepG2 cells to IC50 for antischistosomal activity against schistosomula of Schistosoma mansoni assessed as effect on parasite phenotype; type: toxicity; conditions: read-out: Ratio IC50; outline: as §1
[15] = Selectivity index, ratio of IC50 for MDBK cells to IC50 for antischistosomal activity against schistosomula of Schistosoma mansoni assessed as effect on parasite phenotype; type: toxicity; conditions: cattle, read-out: Ratio IC50; outline: as §1
[16] = Cytotoxicity against MDBK cells after 24 hrs by MTT assay; type: cell-based, Bos taurus; conditions: cattle; outline: as §5
Schistosoma mansoni [17] = assay: Antischistosomal activity against schistosomula of Schistosoma mansoni assessed as effect on parasite motility by throughput high content image analysis; type: functional, organism-based; outline: as §3
Fasciola hepatica [18] = assay: Antifasciola activity against newly excysted juveline stage of Fasciola hepatica Italian assessed as effect on parasite motility after 72 hrs; type: functional, organism-based; outline: as §4
Fasciola hepatica [19] = assay: Antifasciola activity against immature stage of Fasciola hepatica Italian assessed as loss of spines on ventral surface at 13.3 uM after 72 hrs by osmium tetroxide staining-based scanning electron microscopic method; type: functional, organism-based
Schistosoma mansoni [20] = assay: Antischistosomal activity against female adult stage of Schistosoma mansoni assessed as tegumental disruption throughtout the whole body at 25 uM after 72 hrs by osmium tetroxide staining-based scanning electron microscopic method; type: functional, organism-based
Schistosoma mansoni [21] = assay: Antischistosomal activity against adult stage of Schistosoma mansoni assessed as effect on parasite motility up to 12.5 uM after 72 hrs by microscopic method; type: functional, organism-based; outline: as §6
Schistosoma mansoni [22] = assay: Antischistosomal activity against adult stage of Schistosoma mansoni assessed as appearance of abnormal shaped eggs at 6.25 uM after 72 hrs by fluorescence microscopic method; type: functional, organism-based
Outline: (§7)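 Adult worm pairs from infected MF-1 mice were cultured 72 hr at 37 °C, 5% CO2, in modified DMEM with 10% FCS. At 72 hr, eggs were collected from each well, counted, pelleted at 200 x g, fixed in 10% formaldehyde in PBS, and viewed under natural light and a GFP filter.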

Schistosoma mansoni [23] = assay: Antischistosomal activity against adult stage of Schistosoma mansoni assessed as appearance of smaller eggs at 6.25 uM after 72 hrs by fluorescence microscopic method; type: functional, organism-based; outline: as §7
Schistosoma mansoni [24] = assay: Antischistosomal activity against schistosomula of Schistosoma mansoni at 10 uM by throughput high content image analysis; type: functional, organism-based; outline: as §3
Schistosoma mansoni [25] = assay: Antischistosomal activity against adult stage of Schistosoma mansoni at 50 uM after 24 to 72 hrs by microscopic method; type: functional, organism-based; outline: as §6
Schistosoma mansoni [26] = assay: Antischistosomal activity against male adult stage of Schistosoma mansoni assessed as tegumental disruption throughtout the whole body at 25 uM after 72 hrs by osmium tetroxide staining-based scanning electron microscopic method; type: functional, organism-based
Schistosoma mansoni [27] = assay: Antischistosomal activity against male adult stage of Schistosoma mansoni assessed as loss of spinous tubercles natural shape at 25 uM after 72 hrs by osmium tetroxide staining-based scanning electron microscopic method; type: functional, organism-based
Schistosoma mansoni [28] = assay: Antischistosomal activity against adult stage of Schistosoma mansoni assessed as irregular auto-fluorescence of eggs at 6.25 uM after 72 hrs by fluorescence microscopic method; type: functional, organism-based; outline: as §7
Fasciola hepatica [29] = assay: Antifasciola activity against immature stage of Fasciola hepatica Italian assessed as exposure of basal lamina at 13.3 uM after 72 hrs by osmium tetroxide staining-based scanning electron microscopic method; type: functional, organism-based
Schistosoma mansoni [30] = assay: Antischistosomal activity against adult stage of Schistosoma mansoni assessed as loss of lateral spine in eggs at 6.25 uM after 72 hrs by fluorescence microscopic method; type: functional, organism-based; outline: as §7
Fasciola hepatica [31] = assay: Antifasciola activity against immature stage of Fasciola hepatica Italian assessed as sloughing of tegument at 13.3 uM after 72 hrs by osmium tetroxide staining-based scanning electron microscopic method; type: functional, organism-based
Fasciola hepatica [32] = assay: Antifasciola activity against adult stage of Fasciola hepatica Italian assessed as decoration of ventral surface by swollen tegumantal ridges and smaller spines at 40 uM after 72 hrs by osmium tetroxide staining-based scanning electron microscopic method; type: functional, organism-based
Schistosoma mansoni [33] = assay: Antischistosomal activity against schistosomula of Schistosoma mansoni at 1 uM by throughput high content image analysis; type: functional, organism-based
Schistosoma mansoni [34] = assay: Antischistosomal activity against female adult stage of Schistosoma mansoni assessed as loss of spinous tubercles natural shape at 25 uM after 72 hrs by osmium tetroxide staining-based scanning electron microscopic method; type: functional, organism-based

SMILES | IC50 (Fasciola hepatica [1]) [µM] | selectivity ratio [2] | selectivity ratio [3] | Activity (Schistosoma mansoni [4]) | selectivity ratio [5] | IC50 (Fasciola hepatica [6]) [µM] | IC50 (Fasciola hepatica [7]) [µM] | CC50 at 24 h [8] [µM] | IC50 (Schistosoma mansoni [9]) [µM] | selectivity ratio [10] | selectivity ratio [11] | selectivity ratio [12] | IC50 (Schistosoma mansoni [13]) [µM] | selectivity ratio [14] | selectivity ratio [15] | CC50 at 24 h [16] [µM] | IC50 (Schistosoma mansoni [17]) [µM] | IC50 (Fasciola hepatica [18]) [µM] | further results
COc1ccc2c(c1)[C@@]1(C)CCCC(C)(C)[C@@H]1CC2=O (relative stereo) | 14.6 | 3.2 | 3.3 | Active | 8.3 | 9.9 | 39.9 | 33.1 | 14.2 | 3.9 | 6.9 | 7.1 | > 50 | 2.3 | 5 | 70.6 | 10.3 | 8.4 | –
CC1(C)CCC[C@]2(C)c3ccc(O)cc3CC[C@@H]12 | 10.4 | 4.1 | 8 | Active | 13 | 3.2 | 28.4 | 25.6 | 6.8 | 10.2 | 5.2 | 10.2 | 19.9 | 3.8 | 4.8 | 32.5 | 6.3 | 2.5 | Activity (Fasciola hepatica [19]): Active; Activity (Schistosoma mansoni [20]): Active; Activity (Schistosoma mansoni [21]): Active; Activity (Schistosoma mansoni [22]): Active; Activity (Schistosoma mansoni [23]): Active; Activity (Schistosoma mansoni [24]): Active; Activity (Schistosoma mansoni [25]): Active; Activity (Schistosoma mansoni [26]): Active; Activity (Schistosoma mansoni [27]): Active; Activity (Schistosoma mansoni [28]): Active; Activity (Fasciola hepatica [29]): Active; Activity (Schistosoma mansoni [30]): Active; Activity (Fasciola hepatica [31]): Active; Activity (Fasciola hepatica [32]): Active; Activity (Schistosoma mansoni [33]): inactive; Activity (Schistosoma mansoni [34]): Active
